In ChEMBL document CHEMBL4251593, “Nontoxic combretafuranone analogues with high in vitro antibacterial activity” (Eur J Med Chem, 2018):
Converted amounts (≈) assume the structure as drawn.

Legend:
[1] = tested on: PC-3; test: Induction of apoptosis in human PC3 cells assessed as caspase 3/7 activity after 24 hrs by caspase-glo luminescent assay; assay type: cell-based; settings: PC-3, 24 h
Summary of the method: (§1)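 Cells were seeded at 500 per well in their growth media and exposed to 12 concentrations from 40 µM to 1 nM, delivered from DMSO, in triplicate. After 24 h, caspase-3/7 activity was read by Caspase-Glo luminescence. Data were normalized and ED50 was fitted by variable-slope nonlinear regression.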

[2] = tested on: PC-3; test: Cytotoxicity against human PC3 cells assessed as reduction in cell viability after 48 hrs by ATPlite-based luminescent assay; settings: PC-3, 48 h
Summary of the method: (§2)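 Cells were grown […] with 10% FBS, glutamax, NEAA and pen/strep at 37 °C, 5% CO2. Media were DMEM for RPE-1, HepG2 and BJ (BJ plus 10 ng/ml bFGF), F-12K for PC3, and IMDM for K562/HL-60. Cells were seeded at 500 per well and dosed from DMSO at 12 concentrations, 40 µM to 1 nM, in triplicate. After 48 h, intracellular ATP was read by luminescence. ED50 was obtained by variable-slope nonlinear regression.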

[3] = tested on: K562; test: Cytotoxicity against human K562 cells assessed as reduction in cell viability after 48 hrs by ATPlite-based luminescent assay; settings: K562, 48 h; summary of the method: as §2
[4] = tested on: TERT-RPE1; test: Cytotoxicity against human RPE1 cells assessed as reduction in cell viability after 48 hrs by ATPlite-based luminescent assay; settings: RPE-1, 48 h; summary of the method: as §2
[5] = tested on: HepG2; test: Cytotoxicity against human HepG2 cells assessed as reduction in cell viability after 48 hrs by ATPlite-based luminescent assay; settings: HepG2, 48 h; summary of the method: as §2
[6] = tested on: MCF7; test: Cytotoxicity against human MCF7 cells assessed as reduction in cell viability after 48 hrs by ATPlite-based luminescent assay; settings: MCF7, 48 h
[7] = tested on: BJ; test: Cytotoxicity against human BJ cells assessed as reduction in cell viability after 48 hrs by ATPlite-based luminescent assay; summary of the method: as §2
[8] = tested on: K562; test: Induction of apoptosis in human K562 cells assessed as caspase 3/7 activity after 24 hrs by caspase-glo luminescent assay; assay type: cell-based; settings: K562, 24 h; summary of the method: as §1
[9] = tested on: HL-60; test: Induction of apoptosis in human HL60 cells assessed as caspase 3/7 activity after 24 hrs by caspase-glo luminescent assay; assay type: cell-based; settings: HL-60, 24 h; summary of the method: as §1
[10] = tested on: TERT-RPE1; test: Induction of apoptosis in human RPE1 cells assessed as caspase 3/7 activity after 24 hrs by caspase-glo luminescent assay; assay type: cell-based; settings: RPE-1, 24 h; summary of the method: as §1
[11] = tested on: HL-60; test: Cytotoxicity against human HL60 cells assessed as reduction in cell viability after 48 hrs by ATPlite-based luminescent assay; settings: HL-60, 48 h; summary of the method: as §2
[12] = tested on: HepG2; test: Induction of apoptosis in human HepG2 cells assessed as caspase 3/7 activity after 24 hrs by caspase-glo luminescent assay; assay type: cell-based; settings: HepG2, 24 h; summary of the method: as §1
[13] = tested on: Pseudomonas aeruginosa; test: Antibacterial activity against Pseudomonas aeruginosa ATCC 9027 after 48 hrs by microdilution assay; assay type: functional; settings: ATCC 9027, 48 h
Summary of the method: (§3)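 Broth microdilution in Mueller-Hinton medium buffered to pH 7.4 (±0.2), with DMSO as diluent at no more than 2% final. Compounds were tested as 2-fold serial dilutions from 2000 to 0.488 µmol/l. The inoculum was 0.5 McFarland (1.5×10^8 cfu/ml). Plates were held at 37 °C and read visually at 24 and 48 h. MIC was taken as 95% growth inhibition versus control, determined twice in duplicate.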

[14] = tested on: Escherichia coli; test: Antibacterial activity against Escherichia coli ATCC 8739 after 48 hrs by microdilution assay; assay type: functional; settings: ATCC 8739, 48 h; summary of the method: as §3
[15] = tested on: Escherichia coli; test: Antibacterial activity against Escherichia coli ATCC 8739 after 24 hrs by microdilution assay; assay type: functional; settings: ATCC 8739, 24 h; summary of the method: as §3
[16] = tested on: Pseudomonas aeruginosa; test: Antibacterial activity against Pseudomonas aeruginosa ATCC 9027 after 24 hrs by microdilution assay; assay type: functional; settings: ATCC 9027, 24 h; summary of the method: as §3

Compound | IC50 [1] [µM] | IC50 [2] [µM] | IC50 [3] [µM] | IC50 [4] [µM] | IC50 [5] [µM] | IC50 [6] [µM] | IC50 [7] [µM] | IC50 [8] [µM] | IC50 [9] [µM] | IC50 [10] [µM] | IC50 [11] [µM] | IC50 [12] [µM] | MIC95 [13] [µM] | MIC95 [14] [µM] | MIC95 [15] [µM] | MIC95 [16] [µM]
COc1cc(C2=C(c3ccc4c(c3)OCO4)C(=O)OC2)cc(OC)c1OC | > 40 | > 40 | > 40 | > 40 | > 40 | > 40 | > 40 | > 40 | > 40 | > 40 | > 40 | > 40 | – | – | – | –
O=C(O)c1cn(C2CC2)c2cc(N3CCNCC3)c(F)cc2c1=O [CIPROFLOXACIN] | – | – | – | – | – | – | – | – | – | – | – | – | 7.81 (≈ 2.59 µg/mL) | 0.06 (≈ 0.0199 µg/mL) | 0.06 (≈ 0.0199 µg/mL) | 3.9 (≈ 1.29 µg/mL)
Cc1ccc(C2=C(c3ccccc3Cl)C(=O)OC2)cc1 | > 40 | > 40 | 0.78 | 2.09 | > 40 | > 40 | > 40 | > 40 | > 40 | 13.3 | 1.04 | > 40 | – | – | – | –
O=C1OCC(c2ccc(O)cc2)=C1c1ccc(Br)cc1 | > 40 | > 40 | > 40 | > 40 | > 40 | > 40 | > 40 | > 40 | > 40 | > 40 | > 40 | > 40 | – | – | – | –
CCc1ccc(C2=C(c3ccc(Br)cc3)C(=O)OC2)cc1 | > 40 | > 40 | 0.47 | 1.3 | > 40 | 13 | > 40 | > 40 | > 40 | > 40 | 1.02 | > 40 | – | – | – | –
O=C1OCC(c2ccc(Cl)cc2)=C1c1ccc(C(F)(F)F)cc1 | > 40 | > 40 | > 40 | 14.9 | > 40 | 12.3 | > 40 | > 40 | > 40 | > 40 | > 40 | > 40 | – | – | – | –
Cc1ccc(C2=C(c3ccc(Cl)cc3Cl)C(=O)OC2)cc1 | > 40 | > 40 | 0.19 | 0.91 | > 40 | 23.9 | > 40 | > 40 | 0.44 | 10.1 | 0.27 | > 40 | – | – | – | –
